This is an account of results in ChEMBL document CHEMBL4680075, “Small-Molecule CD4-Mimics: Structure-Based Optimization of HIV-1 Entry Inhibition” (ACS Med Chem Lett, 2016).

Experiment [1] concerns Human immunodeficiency virus 1. Briefly: Binding affinity to HIV1 YU-2 gp120 assessed as change in gibbs free energy by isothermal titration calorimetric analysis. A general note: In ITC the heat of successive injections is recorded.
The test system of experiment [2] is Human immunodeficiency virus 1. Briefly: Binding affinity to HIV1 YU-2 gp120 assessed as change in enthalpy by isothermal titration calorimetric analysis.
In experiment [3] the test system is Human immunodeficiency virus 1. Briefly: Antiviral activity against HIV1 pseudotyped with A-MLV envelop glycoprotein infected in dog Cf2Th/CD4-CCR5 cells assessed as inhibition of viral entry incubated for 30 mins prior to infection and measured after 48 hrs post infection by luciferase reporter gene assay. Format: functional, organism-based. The following applies: Human immunodeficiency virus 1, Cf2Th-CCR5. In outline: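 Control counterscreen: Cf2Th-CD4/CCR5 cells infected with luciferase-expressing HIV-1 pseudotyped with amphotropic murine leukemia virus envelope glycoproteins, compound at increasing concentrations; luciferase activity in target cells as percent of no-compound infection; IC50 from this.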
For orientation: A reporter such as luciferase makes a cellular process visible.

Experiment [4] in a line: Binding affinity to HIV1 YU-2 gp120 by isothermal titration calorimetric analysis. Also noted: species or system Human immunodeficiency virus 1.
Experiment [5] concerns Human immunodeficiency virus 1. Briefly: Antiviral activity against HIV1 JRFL infected in dog Cf2Th/CD4-CCR5 cells assessed as inhibition of viral entry incubated for 30 mins prior to infection and measured after 48 hrs post infection by luciferase reporter gene assay. In kind it is functional, organism-based. The following applies: Human immunodeficiency virus 1, JRFL. Summed up:
(§1)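 Cf2Th-CD4/CCR5 target cells infected with recombinant luciferase-expressing HIV-1 pseudoviruses bearing the indicated strain's envelope glycoproteins, with compound at increasing concentrations; infection read as target-cell luciferase activity, expressed as percent of infection without compound; IC50 derived from this.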

For experiment [6], the system named is Human immunodeficiency virus 1. Put plainly: Antiviral activity against HIV1 YU-2 infected in dog Cf2Th/CD4-CCR5 cells assessed as inhibition of viral entry incubated for 30 mins prior to infection and measured after 48 hrs post infection by luciferase reporter gene assay. The following applies: Human immunodeficiency virus 1, YU-2, Cf2Th-CCR5. Format: functional, organism-based. Summed up:
as §1

The test system of experiment [7] is Human immunodeficiency virus 1. Briefly: Binding affinity to HIV1 YU-2 gp120 assessed as change in entropy by isothermal titration calorimetric analysis.
In experiment [8] the test system is Human immunodeficiency virus 1. Briefly: Antiviral activity against HIV1 AD8 infected in dog Cf2Th/CD4-CCR5 cells assessed as inhibition of viral entry incubated for 30 mins prior to infection and measured after 48 hrs post infection by luciferase reporter gene assay. In kind it is functional, organism-based. The following applies: Human immunodeficiency virus 1, AD8, Cf2Th-CCR5. Summed up: as §1

Experiment [9] deals with Human immunodeficiency virus 1. Put plainly: Antiviral activity against HIV1 Clade B infected in human TZM-bl cells assessed as inhibition of viral entry incubated for 30 mins prior to infection and measured after 48 hrs post infection by luciferase reporter gene assay. In kind it is functional, organism-based. The conditions noted are these: Human immunodeficiency virus 1, Clade B.

Experiment [10] has as its system Human immunodeficiency virus 1. Put plainly: Antiviral activity against HIV1 Clade C infected in human TZM-bl cells assessed as inhibition of viral entry incubated for 30 mins prior to infection and measured after 48 hrs post infection by luciferase reporter gene assay. Format: functional, organism-based. The conditions noted are these: Human immunodeficiency virus 1, Clade C.

Take `CNCc1ccc2c(c1)[C@@H](NC(=O)C(=O)Nc1ccc(Cl)c(F)c1)[C@H](CNC(=N)N)C2`: in experiment [1], the deltaG was -7.5 kcal/mol. For the same molecule, in experiment [2], the deltaH was -11.3 kcal/mol. For the same molecule, the half-maximal inhibitory concentration (IC50) was greater than 100 µM in [3], greater than 100 µM in experiment [5], 87.8 µM in experiment [6] and greater than 100 µM in experiment [8]. Besides, the Kd in experiment [4] was determined as 3.4 µM. In experiment [7], the -TdeltaS was found to be 3.8 kcal/mol.

As for `CN(Cc1ccc2c(c1)C[C@H](CNC(=N)N)[C@H]2NC(=O)C(=O)Nc1ccc(Cl)c(F)c1)C(=N)N`, the deltaG in experiment [1] is -9.6 kcal/mol. Also, in experiment [2], the deltaH is -15.4 kcal/mol. Also, the IC50 is greater than 100 µM in experiment [3], 6.1 µM in experiment [5], 0.8 µM in experiment [6] and 1.6 µM in [8]. The same molecule had an equilibrium dissociation constant (Kd) in experiment [4] of 0.095 µM. The -TdeltaS in [7] stood at 5.8 kcal/mol.

In the case of `CN(Cc1ccc2c(c1)[C@H](NC(=O)C(=O)Nc1ccc(Cl)c(F)c1)[C@@H](CNC(=N)N)C2)C(=N)N`, the deltaG in experiment [1] is -9.6 kcal/mol. For the same molecule, the deltaH in experiment [2] is -14.2 kcal/mol. In addition, the IC50 in experiment [3] amounted to 83.7 µM; in [5], 19.7 µM; in [6], 1.6 µM; in experiment [8], 1.2 µM. Besides, binding in [4] was characterised by a dissociation constant (Kd) of 0.095 µM. Moreover, the -TdeltaS in experiment [7] worked out at 4.6 kcal/mol.

For the molecule `N=C(N)NC[C@H]1Cc2ccccc2[C@@H]1NC(=O)C(=O)Nc1ccc(Cl)c(F)c1`, in [1], the deltaG was -9.5 kcal/mol. Besides, the deltaH in experiment [2] is -17.9 kcal/mol. Besides, the IC50 in [3] turned out to be 94.3 µM; in experiment [5] it was 66.8 µM; in experiment [6], 3.8 µM; in [8], 8.5 µM. In [4], this molecule gave a dissociation constant (Kd) of 0.11 µM. Besides, the -TdeltaS in experiment [7] was 8.4 kcal/mol.

Turning to `CNCc1ccc2c(c1)C[C@@H](CNC(=N)N)[C@@H]2NC(=O)C(=O)Nc1ccc(Cl)c(F)c1`, the deltaG in [1] was -8.1 kcal/mol. In addition, the deltaH in experiment [2] is -13.2 kcal/mol. Also, the IC50 in [3] was greater than 100 µM; in experiment [5], greater than 100 µM; in experiment [6], 21 µM. Also, in experiment [4], the Kd was 1.2 µM. Besides, the -TdeltaS in [7] came to 5.1 kcal/mol.

In the case of `CNCc1ccc2c(c1)[C@H](NC(=O)C(=O)Nc1ccc(Cl)c(F)c1)[C@@H](CNC(=N)N)C2`, the deltaG in experiment [1] is -10.4 kcal/mol. Also, the deltaH in [2] is -28.2 kcal/mol. The IC50 was greater than 100 µM in experiment [3], 37.3 µM in experiment [5], 2.1 µM in [6] and 6.7 µM in experiment [8]. The same molecule yielded a Kd in experiment [4] of 0.024 µM. Further, the -TdeltaS in [7] worked out at 17.8 kcal/mol.

Take `CNCc1ccc2c(c1)C[C@H](CNC(=N)N)[C@H]2NC(=O)C(=O)Nc1ccc(Cl)c(F)c1`: the deltaG in experiment [1] was -10 kcal/mol. The deltaH in experiment [2] is -20.7 kcal/mol. In addition, the IC50 in experiment [3] is greater than 100 µM; in [9] it was 3.5 µM; in experiment [5], 14.5 µM; in [6], 1.3 µM; in experiment [8], 3.1 µM; in experiment [10], 17 µM. For the same molecule, in experiment [4], the Kd is 0.047 µM. Further, the -TdeltaS in experiment [7] was 10.7 kcal/mol.

One may read the IC50 as the midpoint of a concentration-inhibition curve. As a reminder, the Kd is the constant that tells how readily two partners part at equilibrium. Low values mean higher affinity, high ones lower affinity.
